Measured values taken from the array DNA melting data of Ke et al. (doi:10.1101/2024.01.08.574731).

Legend:
[1] = melting temperature; fluorescence melt of hairpins on a sequencing array, two-state fit, raised by 9.35 °C to match UV melts; details: sodium 0.088 M
In short: (§1)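 On a sequenced MiSeq flow cell, library hairpins with annealed Cy3 and quencher oligos were imaged for Cy3 fluorescence in 2.5 °C steps up to 60 °C, in 50 mM Na-HEPES pH 8.0, 25 mM NaCl. Normalisation used pre-quench Cy3 and control constructs. Bootstrapped two-state fits gave melting temperature and folding enthalpy, combined by inverse variance across four replicates and with fitted temperatures raised by 9.35 °C to match UV melts.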

[2] = folding enthalpy; higher = less favourable; fluorescence melt of hairpins on a sequencing array, two-state fit; details: sodium 0.088 M
In short: as §1

Row | Sequence | Tm [1] | folding enthalpy [2]
1 | GTACAAACGAAAGTTTAC (((..(((....)))))) | 22.1 °C | -8.86 kcal/mol
2 | GTACAACCGAAAGGTTAC (((..(((....)))))) | 29.8 °C | -10.7 kcal/mol
3 | GTACAAGGAAACTTGTGC (.(((((....))))).) | 45.4 °C | -22.3 kcal/mol
4 | GTACACCGAAAGGTTAC (((.(((....)))))) | 39.9 °C | -20.5 kcal/mol
5 | GTACACCGAAAGGTTTAC (((.(((....))).))) | 42 °C | -30.6 kcal/mol
6 | GTACACGAAAGTGATAC ((((((....))).))) | 40.1 °C | -17.1 kcal/mol
7 | GTACACGAAAGTGGGTAC ((((((....)))..))) | 37.4 °C | -14.9 kcal/mol
8 | GTACACGAAAGTGGTAC ((((((....))).))) | 47.8 °C | -17.9 kcal/mol
9 | GTACACGGAAACACGTAC ((((..(....)..)))) | 29.1 °C | -15.4 kcal/mol
10 | GTACACGGAAACGTATAC (((.(((....))).))) | 33.6 °C | -23.8 kcal/mol
11 | GTACAGCCGAAAGGCTAC (((..(((....)))))) | 27.2 °C | -7.38 kcal/mol
12 | GTACAGGGAAACCCGTAC ((((.((....)).)))) | 43.4 °C | -24.8 kcal/mol
13 | GTACAGTCGAAAGACTAC (((..(((....)))))) | 29.7 °C | -10.2 kcal/mol
14 | GTACATCGAAAGATTTAC (((.(((....))).))) | 35 °C | -17.8 kcal/mol
15 | GTACATGGAAACATGTGC (.(((((....))))).) | 48.6 °C | -22.7 kcal/mol
16 | GTACATGGAAACGTGTAC (((((.(....).))))) | 45.8 °C | -32.1 kcal/mol
17 | GTACCAGAAATGGTAC ((((((....)))))) | 53.2 °C | -33.1 kcal/mol
18 | GTACCCCCGAAAGGGTAC (((..(((....)))))) | 52.3 °C | -25.7 kcal/mol
19 | GTACCCGAAAGGGGATAC ((((((....)))..))) | 41.9 °C | -11.9 kcal/mol
20 | GTACCCGGAAACGAGTAC ((((.((....)).)))) | 41.1 °C | -25.8 kcal/mol
21 | GTACCCGGAAACGGGTGC (.(((((....))))).) | 60.1 °C | -20.1 kcal/mol
22 | GTACCTGGAAACAGGCAC ((.((((....)))).)) | 42.5 °C | -22.1 kcal/mol
23 | GTACGACGAAAGTCTTAC (((.(((....))).))) | 40.3 °C | -26.1 kcal/mol

Row | Sequence | Tm [1] | folding enthalpy [2]
24 | GTACGCGAAAGCGAATAC ((((((....)))..))) | 31.9 °C | -8.59 kcal/mol
25 | GTACGCGAAAGCGCGTAC ((((((....)))..))) | 62.5 °C | -25.7 kcal/mol
26 | GTACGCGAAAGCGCTTAC ((((((....)))..))) | 29.4 °C | -9.36 kcal/mol
27 | GTACGCGAAAGCGTATAC ((((((....)))..))) | 49.2 °C | -9.55 kcal/mol
28 | GTACGCGGAAACACGCAC ((.((.(....).)).)) | 31.1 °C | -12.6 kcal/mol
29 | GTACGCGGAAACACGTAC (((((.(....).))))) | 47.9 °C | -34.1 kcal/mol
30 | GTACGGACGAAAGTCTAC (((..(((....)))))) | 31 °C | -10.2 kcal/mol
31 | GTACGGCCGAAAGGCTAC (((..(((....)))))) | 28.7 °C | -7.78 kcal/mol
32 | GTACGGGGAAACCCATAC (((.(((....))).))) | 35 °C | -21.9 kcal/mol
33 | GTACGGGGAAACCTGTAC ((((.((....)).)))) | 49.7 °C | -35.9 kcal/mol
34 | GTACGGTCGAAAGACTAC (((..(((....)))))) | 26.8 °C | -10.6 kcal/mol
35 | GTACGTGGAAACACGTAC (((((((....))))))) | 63.8 °C | -46.8 kcal/mol
36 | GTACGTGGAAACATGTAC ((((.((....)).)))) | 47.5 °C | -34.1 kcal/mol
37 | GTACTACGAAAGTATAC (((.(((....)))))) | 27.9 °C | -15.3 kcal/mol
38 | GTACTCCCGAAAGGGTAC (((..(((....)))))) | 33.5 °C | -12.9 kcal/mol
39 | GTACTCCGAAAGGATAC (((.(((....)))))) | 36.9 °C | -21.6 kcal/mol
40 | GTACTCGAAAGAGACTAC ((((((....)))..))) | 33.6 °C | -14.5 kcal/mol
41 | GTACTCGAAAGAGCATAC ((((((....)))..))) | 23.5 °C | -10.9 kcal/mol
42 | GTACTCGAAAGAGCTTAC ((((((....)))..))) | 27.6 °C | -11.4 kcal/mol
43 | GTACTCGAAAGAGTATAC ((((((....)))..))) | 39.3 °C | -13.3 kcal/mol
44 | GTACTCGAAAGAGTGTAC ((((((....)))..))) | 35.9 °C | -12.6 kcal/mol
45 | GTACTCGAAAGAGTTAC ((((((....))).))) | 38.9 °C | -14.8 kcal/mol
46 | GTACTCGGAAACAAGTAC (((((.(....).))))) | 32.5 °C | -23.4 kcal/mol

Row | Sequence | Tm [1] | folding enthalpy [2]
47 | GTACTCGGAAACGAATAC (((.(((....))).))) | 33.5 °C | -17.8 kcal/mol
48 | GTACTGCGAAAGCATAC (((.(((....)))))) | 36.6 °C | -12 kcal/mol
49 | GTACTGGGAAACTGGTAC ((((..(....)..)))) | 36.5 °C | -24.5 kcal/mol
50 | GTACTGTCGAAAGACTAC (((..(((....)))))) | 26.4 °C | -10.3 kcal/mol
51 | GTACTTACGAAAGTATAC (((..(((....)))))) | 16.2 °C | -6.58 kcal/mol
52 | GTACTTGGAAACAAGTGC (.(((((....))))).) | 47.4 °C | -21.1 kcal/mol
53 | GTACTTGGAAACGAGTAC (((((.(....).))))) | 44.2 °C | -33.6 kcal/mol
54 | GTAGACGAAAGTCCTTAC ((((((....)))..))) | 30.7 °C | -12.1 kcal/mol
55 | GTAGACGAAAGTCGTTAC ((((((....)))..))) | 34.6 °C | -11 kcal/mol
56 | GTAGACGAAAGTCTAC ((((((....)))))) | 62 °C | -35.9 kcal/mol
57 | GTAGACGCGAAAGCGTAC (((..(((....)))))) | 36.9 °C | -8.63 kcal/mol
58 | GTAGACGGAAACGTTTGC (.(.(((....))).).) | 29.6 °C | -16.7 kcal/mol
59 | GTAGAGCCGAAAGGCTAC (((..(((....)))))) | 34.6 °C | -10.5 kcal/mol
60 | GTAGAGGGAAACCTCTAC (((((((....))))))) | 55.8 °C | -54.2 kcal/mol
61 | GTAGATGAAAATCTAC ((((((....)))))) | 48.6 °C | -29.2 kcal/mol
62 | GTAGATGGAAACATCTAC (((((((....))))))) | 55.5 °C | -41.3 kcal/mol
63 | GTAGCAGGAAACCGCTAC (((((.(....).))))) | 48.5 °C | -32.4 kcal/mol
64 | GTAGCAGGAAACTGCCAC ((.((((....)))).)) | 36.7 °C | -14.3 kcal/mol
65 | GTAGCCCCGAAAGGGTAC (((..(((....)))))) | 39.1 °C | -13.1 kcal/mol
66 | GTAGCCCGAAAGGGGTAC (((.(((....))).))) | 68.5 °C | -32 kcal/mol
67 | GTAGCCCGAAAGGGTTAC (((.(((....))).))) | 60.2 °C | -25.4 kcal/mol
68 | GTAGCCGAAAGGCAATAC ((((((....)))..))) | 31.2 °C | -9.85 kcal/mol
69 | GTAGCCGAAAGGCCGTAC ((((((....)))..))) | 26.7 °C | -7.15 kcal/mol

Row | Sequence | Tm [1] | folding enthalpy [2]
70 | GTAGCCGAAAGGCGGTAC ((((((....)))..))) | 41.2 °C | -9.4 kcal/mol
71 | GTAGCGCGAAAGCGGTAC (((.(((....))).))) | 68.8 °C | -25.3 kcal/mol
72 | GTAGCGGGAAACCGCTGC (.(((((....))))).) | 59.7 °C | -17.3 kcal/mol
73 | GTAGCGGGAAACCGTTGC (.(.(((....))).).) | 35.3 °C | -19.2 kcal/mol
74 | GTAGCGGGAAACTGCTAC (((((.(....).))))) | 53.6 °C | -37.1 kcal/mol
75 | GTAGCGTCGAAAGACTAC (((..(((....)))))) | 24.7 °C | -9.24 kcal/mol
76 | GTAGCTCGAAAGAGATAC (((.(((....))).))) | 54.9 °C | -43.5 kcal/mol
77 | GTAGCTGAAAAGCTAC ((((((....)))))) | 60 °C | -37.9 kcal/mol
78 | GTAGCTGGAAACAGTTAC (((.(((....))).))) | 42.8 °C | -32.8 kcal/mol
79 | GTAGCTGGAAACAGTTGC (.(.(((....))).).) | 30.8 °C | -14.5 kcal/mol
80 | GTAGCTGGAAACGGCTAC (((((.(....).))))) | 52.5 °C | -40.8 kcal/mol
81 | GTAGGACCGAAAGGTTAC (((..(((....)))))) | 28.5 °C | -12.7 kcal/mol
82 | GTAGGACGAAAGTCGTAC (((.(((....))).))) | 53.2 °C | -35.6 kcal/mol
83 | GTAGGACGAAAGTCTTAC (((.(((....))).))) | 47.7 °C | -26.2 kcal/mol
84 | GTAGGAGGAAACTCCCAC ((.((((....)))).)) | 30.9 °C | -16.4 kcal/mol
85 | GTAGGCGAAAGCCCCTAC ((((((....)))..))) | 23.7 °C | -7.29 kcal/mol
86 | GTAGGCGAAAGCCCTAC ((((((....))).))) | 47.7 °C | -14.8 kcal/mol
87 | GTAGGCGAAAGCCGTTAC ((((((....)))..))) | 39.8 °C | -8.81 kcal/mol
88 | GTAGGCGAAAGCCTTAC ((((((....))).))) | 44.9 °C | -9.64 kcal/mol
89 | GTAGGCGGAAACGCTTGC (.(.(((....))).).) | 30.3 °C | -11.6 kcal/mol
90 | GTAGGGGGAAACCCCTAC (((((((....))))))) | 61.9 °C | -37.4 kcal/mol
91 | GTAGGTCCGAAAGGATAC (((..(((....)))))) | 28.8 °C | -12.1 kcal/mol
